Measurements from different studies.
Each line is one published result; the experiments were not run side by side.
Target: Tyrosine-protein kinase SYK (SYK, Homo sapiens, UniProt P43405)

| Structure (SMILES) | effect on | mode | technique | concentration | endpoint | value |
| --- | --- | --- | --- | --- | --- | --- |
| Cn1cc(-c2cccc(N3CCc4c(sc5c4CC(C)(C)C5)C3=O)c2CO)cc(Nc2ccncn2)c1=O | enzyme activity | inhibitor | – | 1 µM | inhibition | 0% |
| Nc1ncc(-c2nc(N3CCOCC3)nc(N3CCOCC3)n2)c(C(F)F)n1 | binding | – | competition with immobilised ligand | 10 µM | remaining binding | 61% |
| O=c1[nH]c2ccccc2n1C1CCN(Cc2ccc(-c3[nH]c4cc5ncnc5cc4nc3-c3ccccc3)cc2)CC1 | cell-free assay | – | – | 0.5 µM | remaining signal | 97.9% |
| Cn1cncc1[C@@](O)(COc1ccc(C#N)cc1-c1ccc(OC(F)(F)F)cc1)c1ccc(C#N)cc1 | cell-free assay | – | competition with immobilised ligand | 1 µM | remaining binding | 100% |
| C#Cc1n[nH]c2c(-c3cn([C@@H](C)c4ccccn4)c(=O)[nH]c3=O)cc(F)cc12 | enzyme activity | inhibitor | – | 0.1 µM | inhibition | 3.3% |
| COc1ncccc1-c1cnn2ccc(N3CCN(C(=O)OC(C)C)CC3)nc12 | binding | – | competition with immobilised ligand | 1 µM | remaining binding | 100% |
| N#CC1(c2ccccn2)CCN(Cc2cc(C(=O)O)c(=O)n3ccccc23)CC1 | cell-free assay | – | competition with immobilised ligand | 1 µM | remaining binding | 92% |
| Cc1nn(C)cc1-c1nc2c(N3CCN(Cc4ccc(Cl)cc4)CC3)c(Cl)cnc2[nH]1 | binding | – | competition with immobilised ligand | 1 µM | remaining binding | 100% |
| Cn1cc(-c2cc(F)cc(N3CCn4c(cc5c4CCCC5)C3=O)c2CO)cc(Nc2ccc(N3CCN(C4COC4)CC3)cn2)c1=O | enzyme activity | inhibitor | – | 0.1 µM | inhibition | 12% |
